These results are taken from ChEMBL document CHEMBL3044723, “Phytotoxins from the leaves of Ruta graveolens” (2004).

Calls of active or inactive are those of the source. The calls are words filed in the database; no cut-off is given here.

Experiment [1] has as its system Lactuca sativa. The experiment can be described thus: Phytotoxicity against Lactuca sativa cv. Burpee's Iceberg (lettuce) assessed as reduction in radical length at 10 uM after 7 days by spectrophotometry relative to control. It counts as functional. More on the design: scale not given: the % may be the effect or the level left. A digest of the protocol: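 Lettuce seeds were set in multiwell plates with test material supplied from acetone in DDI water (3% acetone final). Controls received acetone and water only. Plates were sealed and kept at 26 °C under continuous light at 173 µmol s⁻¹ m⁻² for 7 days. Root lengths, together with plant weight and chlorophyll content, were compared against untreated controls.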

The subject of experiment [2] is Lactuca sativa. The experiment can be described thus: Phytotoxicity against Lactuca sativa cv. Burpee's Iceberg (lettuce) assessed as reduction in chlorophyll content at 100 uM after 7 days by spectrophotometry. It counts as functional, organism-based. The procedure, abridged: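 Seeds grown in 24-well plates in water with 3% acetone, at 26 °C under continuous light (173 µmol s⁻¹ m⁻²) for 7 days. Cotyledons from three plants per well were weighed and extracted in 2 mL DMSO at 60 °C for 2 h, then diluted with 1 mL more DMSO. A645 and A663 were read and converted to total chlorophyll (20.2A645 + 8.02A663). Values were normalized to cotyledon weight.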

For experiment [3], the system named is Allium cepa. Briefly: Phytotoxicity against Allium cepa (onion) assessed as accumulation of cells at prophase in root tips at 33 uM measured on day 7 of compound treatment by microscopy. It counts as functional, organism-based. The procedure, abridged:
(§1)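 Ten surface-sterilized onion seeds were placed on filter paper in 6-cm dishes with 1 mL of water containing compound (final 0.05% acetone). Controls received water or acetone/water. Dishes were kept at 25 °C under a 16 h photoperiod at 173 µmol s⁻¹ m⁻². On day 7, root tips were fixed (HOAc/EtOH 1:3), hydrolyzed in 5 N HCl for 1 h, and Feulgen-stained with Schiff's reagent for 45 min. At least 1000 cells per slide were scored at 40×.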

The test system of another experiment is Agrostis stolonifera. The experiment can be described thus: Phytotoxicity against Agrostis stolonifera assessed as mortality at 333 uM after 12 days. It counts as functional, organism-based. The procedure, abridged: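 Seeds (10 mg) per well of 24-well plates in 250 µL water containing 3% acetone as final concentration; solvent-only controls. Plates were sealed and incubated at 26 °C under continuous light at 173 µmol s⁻¹ m⁻². Concentrations tested were 10, 33, 100 and 333 µM. Phytotoxicity was scored visually against untreated controls.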

The test system of experiment [4] is Lactuca sativa. The experiment can be described thus: Phytotoxicity against Lactuca sativa cv. Burpee's Iceberg (lettuce) assessed as blunt root tips at 10 uM after 7 days by spectrophotometry relative to control. It counts as functional, organism-based.
For experiment [5], the system named is Lactuca sativa. Briefly: Phytotoxicity against Lactuca sativa cv. Burpee's Iceberg (lettuce) assessed as reduction in chlorophyll content compound treated at 100 uM in darkness after 7 days followed by exposure to white light by spectrophotometry. It counts as functional, organism-based. The procedure, abridged:
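Seedlings were treated in wells with 1% acetone final and kept in foil-wrapped darkness at 26 °C for 7 days. They then received 5 min of white light (80 µmol s⁻¹ m⁻² PAR) and were returned to darkness for 1 h. Ten cotyledon pairs were weighed and extracted in DMSO in the dark. Chlorophyll was read at 645/663 nm and compared with the solvent control.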

The subject of experiment [6] is Allium cepa. Briefly: Phytotoxicity against Allium cepa (onion) assessed as accumulation of cells at metaphase in root tips at 33 uM measured on day 7 of compound treatment by microscopy. It counts as functional, organism-based. The procedure, abridged: as §1
The test system of experiment [7] is Lactuca sativa. The experiment can be described thus: Phytotoxicity against Lactuca sativa cv. Burpee's Iceberg (lettuce) assessed as unbranched root tips at 10 uM after 7 days by spectrophotometry relative to control. It is filed as functional, organism-based.
Experiment [8] relates to Allium cepa. Briefly: Phytotoxicity against Allium cepa (onion) assessed as inhibition of mitosis in root tips at 100 uM measured on day 7 of compound treatment by microscopy. It is filed as functional, organism-based. A digest of the protocol:
as §1

In experiment [9] the test system is Lemna aequinoctialis. Briefly: Phytotoxicity against Lemna paucicostata assessed as tissue degradation at 250 uM after 4 to 5 days. It counts as functional, organism-based.
Experiment [10] has as its system Lemna aequinoctialis. Briefly: Phytotoxicity against Lemna paucicostata assessed as growth inhibition at 100 uM after 4 to 5 days. It is filed as functional, organism-based. A digest of the protocol:
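Hoagland medium at pH 5.5 was filter-sterilized in 6-well plates, with compound added in acetone or EtOH (1% final). Two three-frond colonies from 4- to 5-day-old stock cultures were placed per well. Total frond area was recorded by image analysis from day 0 to day 7.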

Consider `COc1c2occc2cc2ccc(=O)oc12` [METHOXSALEN], for which the Activity in the experiment with Lactuca sativa [1] was 39%. For the same compound, the outcome in the experiment with Lactuca sativa [2], in the experiment on Allium cepa [3], in the experiment on Agrostis stolonifera, in the experiment with Lactuca sativa [4], in the experiment on Allium cepa [6] and with Lactuca sativa [7] was Active. For the same compound, the outcome in the experiment on Lactuca sativa [5] was inactive. Further, the inhibition entry with Allium cepa [8] is “Active”.
As to `Cn1c(-c2ccc3c(c2)OCO3)cc(=O)c2ccccc21`, the result with Lemna aequinoctialis [9], with Lactuca sativa [2] and in the experiment on Agrostis stolonifera was Active. In addition, in the experiment with Lactuca sativa [5], the result was inactive. In addition, the “growth inhibition (GI)” value with Lemna aequinoctialis [10] was “Active”. Further, the inhibition entry in the experiment on Allium cepa [8] was “Active”.
Consider `COc1c2ccoc2cc2oc(=O)ccc12`, for which the outcome in the experiment with Lactuca sativa [1], in the experiment with Lactuca sativa [4] and in the experiment on Lactuca sativa [7] was inactive. Moreover, in the experiment on Agrostis stolonifera, the result was Active. In addition, the inhibition entry in the experiment with Allium cepa [8] is “Active”.
